Source: ChEMBL document CHEMBL3526048, “In vitro metabolism of rivoglitazone, a novel peroxisome proliferator-activated receptor γ agonist, in rat, monkey, and human liver microsomes and freshly isolated hepatocytes” (Drug Metab Dispos, 2011)

Tests used:
Cytochrome P450 3A5 [1] = biological target: T1, Cytochrome P450 3A5 (Homo sapiens, UniProt P20815); test: Activity of human CYP3A5 expressed in microsomes isolated from baculovirus infected insect cell assessed as enzyme-mediated (2S,3S,4S,5R,6R)-6-((1-carboxy-2-(4-((6-methoxy-1-methyl-1H-benzo[d]imidazol-2-yl)methoxy)phenyl)ethylthio)carbonylamino)-3,4,5-trihydroxytetrahydro-2H-pyran-2-carboxylic acid formation at 20 uM after 2 hrs by radio-HPLC/LC-MS/MS analysis in presence of NADPH-generating system/SAM; type: ADME
T1 sequence (P20815 whole entry): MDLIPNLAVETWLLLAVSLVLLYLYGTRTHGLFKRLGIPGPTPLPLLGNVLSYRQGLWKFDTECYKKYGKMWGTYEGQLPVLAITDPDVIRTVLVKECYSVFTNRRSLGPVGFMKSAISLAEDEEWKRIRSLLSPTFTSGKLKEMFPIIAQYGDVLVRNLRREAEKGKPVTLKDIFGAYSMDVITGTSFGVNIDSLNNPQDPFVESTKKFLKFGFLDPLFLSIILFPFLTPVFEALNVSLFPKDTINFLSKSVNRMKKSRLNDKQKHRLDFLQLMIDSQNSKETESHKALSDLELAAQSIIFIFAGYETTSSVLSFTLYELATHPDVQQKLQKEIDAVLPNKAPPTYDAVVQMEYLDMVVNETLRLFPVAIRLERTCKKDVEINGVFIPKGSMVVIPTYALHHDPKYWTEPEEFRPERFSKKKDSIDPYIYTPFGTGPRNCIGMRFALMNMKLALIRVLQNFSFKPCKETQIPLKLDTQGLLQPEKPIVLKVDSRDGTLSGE

[2] = biological target: T2, UDP-glucuronosyltransferase 2B7 (Homo sapiens, UniProt P16662); test: Activity of human UGT2B7 expressed in microsomes isolated from baculovirus infected insect cell assessed as enzyme-mediated 2-((4-((2,4-dioxothiazolidin-5-yl)methyl)phenoxy)methyl)-1-methyl-1H-benzo[d]imidazol-6-yl hydrogen sulfate formation at 20 uM after 4 hrs by radio-HPLC/LC-MS/MS analysis; type: ADME
T2 sequence (P16662 whole entry): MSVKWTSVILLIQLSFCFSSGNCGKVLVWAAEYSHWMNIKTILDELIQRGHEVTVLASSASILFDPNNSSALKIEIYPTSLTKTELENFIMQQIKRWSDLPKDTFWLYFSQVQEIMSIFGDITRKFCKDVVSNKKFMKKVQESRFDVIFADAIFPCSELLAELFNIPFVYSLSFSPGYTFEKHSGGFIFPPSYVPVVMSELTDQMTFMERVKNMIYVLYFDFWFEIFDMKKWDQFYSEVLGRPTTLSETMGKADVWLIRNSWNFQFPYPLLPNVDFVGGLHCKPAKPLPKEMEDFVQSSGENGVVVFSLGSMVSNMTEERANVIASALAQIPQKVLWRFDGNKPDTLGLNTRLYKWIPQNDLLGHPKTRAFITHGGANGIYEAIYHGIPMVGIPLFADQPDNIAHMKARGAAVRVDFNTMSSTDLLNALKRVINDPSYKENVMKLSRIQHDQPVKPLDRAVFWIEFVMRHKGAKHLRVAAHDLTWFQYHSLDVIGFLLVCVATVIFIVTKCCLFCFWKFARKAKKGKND

[3] = biological target: T2, UDP-glucuronosyltransferase 2B7; test: Activity of human UGT2B7 expressed in microsomes isolated from baculovirus infected insect cell assessed as enzyme-mediated 2-mercapto-3-(4-((6-methoxy-1-methyl-1H-benzo[d]imidazol-2-yl)methoxy)phenyl)propanamide formation at 20 uM after 4 hrs by radio-HPLC/LC-MS/MS analysis in presence of NADPH-generating system and NADPH-generating system/SAM in presence of UDPGA and UDPGA/SAM; type: ADME
Cytochrome P450 3A4 = Cytochrome P450 3A4 (Homo sapiens, UniProt P08684); test: Activity of human CYP3A4 expressed in microsomes isolated from baculovirus infected insect cell assessed as enzyme-mediated 3-(4-((6-methoxy-1-methyl-1H-benzo[d]imidazol-2-yl)methoxy)phenyl)-2-(methylthio)propanoic acid formation at 20 uM after 2 hrs by radio-HPLC/LC-MS/MS analysis in presence of NADPH-generating system/SAM and UDPGA/SAM; type: ADME
Sequence of Cytochrome P450 3A4 (P08684 whole entry): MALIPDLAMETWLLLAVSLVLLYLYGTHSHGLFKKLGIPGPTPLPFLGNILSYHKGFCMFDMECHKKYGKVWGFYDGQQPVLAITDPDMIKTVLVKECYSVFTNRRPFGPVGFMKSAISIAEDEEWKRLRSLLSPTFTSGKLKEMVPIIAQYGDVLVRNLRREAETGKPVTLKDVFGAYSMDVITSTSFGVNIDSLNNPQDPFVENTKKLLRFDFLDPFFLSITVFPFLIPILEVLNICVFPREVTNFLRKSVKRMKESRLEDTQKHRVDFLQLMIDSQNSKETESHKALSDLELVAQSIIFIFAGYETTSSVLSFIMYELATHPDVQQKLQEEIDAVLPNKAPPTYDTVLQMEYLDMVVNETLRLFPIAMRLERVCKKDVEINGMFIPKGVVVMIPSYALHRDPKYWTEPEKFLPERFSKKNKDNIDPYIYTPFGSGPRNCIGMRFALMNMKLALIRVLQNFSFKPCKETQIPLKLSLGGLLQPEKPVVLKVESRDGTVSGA

[4] = Drug metabolism in rat hepatocytes assessed as formation of 3-(4-((6-methoxy-1-methyl-1H-benzo[d]imidazol-2-yl)methoxy)phenyl)-2-(methylsulfonyl)propanamide at 30 uM after 3 hrs by radio-HPLC/LC-MS/MS analysis in presence of NADPH-generating system/SAM; type: ADME, cell-based, Hepatocyte
Cytochrome P450 1A2 = biological target: T3, Cytochrome P450 1A2 (Homo sapiens, UniProt P05177); test: (§1) Activity of human CYP1A2 expressed in microsomes isolated from baculovirus infected insect cell assessed as enzyme-mediated 5-(4-((6-methoxy-1H-benzo[d]imidazol-2-yl)methoxy)benzyl)thiazolidine-2,4-dione formation at 20 uM after 2 hrs by radio-HPLC/LC-MS/MS analysis in presence of NADPH-generating system and NADPH-generating system/SAM; type: ADME
T3 sequence (P05177 whole entry): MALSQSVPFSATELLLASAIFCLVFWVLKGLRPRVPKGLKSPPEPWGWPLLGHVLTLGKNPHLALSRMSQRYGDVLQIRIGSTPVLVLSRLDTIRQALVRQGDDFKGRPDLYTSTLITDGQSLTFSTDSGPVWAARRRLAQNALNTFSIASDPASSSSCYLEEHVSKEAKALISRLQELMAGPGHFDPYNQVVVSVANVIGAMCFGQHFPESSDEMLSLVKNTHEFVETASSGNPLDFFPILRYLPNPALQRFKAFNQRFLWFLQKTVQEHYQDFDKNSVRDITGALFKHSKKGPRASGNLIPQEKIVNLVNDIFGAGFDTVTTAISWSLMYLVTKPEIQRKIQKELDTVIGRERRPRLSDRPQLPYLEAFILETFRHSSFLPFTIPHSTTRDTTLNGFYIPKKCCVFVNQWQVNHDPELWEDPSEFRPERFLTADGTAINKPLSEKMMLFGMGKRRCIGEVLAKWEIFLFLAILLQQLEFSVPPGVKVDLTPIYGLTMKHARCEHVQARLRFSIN
Method in brief: (§2)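 Baculovirus/insect-cell microsomes expressing single human CYPs, 1 mg/ml protein, with 50 mM potassium phosphate (pH 7.4) or 100 mM Tris-HCl (pH 7.5). NADPH-generating system: 2 mM NADP⁺, 20 mM glucose 6-phosphate, 2 units/ml G6PDH, 10 mM MgCl₂. [¹⁴C]rivoglitazone at 20 μM, 2 h at 37°C with shaking. Control used insect-cell control supersomes. Stopped with acetonitrile; supernatant concentrated under nitrogen; metabolites analysed by radio-HPLC, LC-MS and LC-MS/MS.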

Cytochrome P450 2C19 = Cytochrome P450 2C19 (Homo sapiens, UniProt P33261); test: as §1, with “CYP2C19” for “CYP1A2”; type: ADME; method in brief: as §2
Sequence of Cytochrome P450 2C19 (P33261 whole entry): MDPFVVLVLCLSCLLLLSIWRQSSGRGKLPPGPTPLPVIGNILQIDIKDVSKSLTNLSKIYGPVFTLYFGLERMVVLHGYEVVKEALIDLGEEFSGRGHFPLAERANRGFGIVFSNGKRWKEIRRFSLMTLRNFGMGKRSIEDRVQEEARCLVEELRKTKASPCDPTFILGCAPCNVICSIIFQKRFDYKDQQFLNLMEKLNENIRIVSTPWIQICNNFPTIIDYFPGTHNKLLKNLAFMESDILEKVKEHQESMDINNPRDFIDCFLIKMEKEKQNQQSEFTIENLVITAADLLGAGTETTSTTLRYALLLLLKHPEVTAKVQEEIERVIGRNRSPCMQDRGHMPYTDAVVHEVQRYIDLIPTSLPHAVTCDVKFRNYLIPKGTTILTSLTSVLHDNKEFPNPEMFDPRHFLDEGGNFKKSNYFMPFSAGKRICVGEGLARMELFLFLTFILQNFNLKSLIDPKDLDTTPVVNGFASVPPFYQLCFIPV

Cytochrome P450 3A5 [5] = biological target: T1, Cytochrome P450 3A5; test: Activity of human CYP3A5 expressed in microsomes isolated from baculovirus infected insect cell assessed as enzyme-mediated (2S,3S,4S,5R,6R)-3,4,5-trihydroxy-6-(5-(4-((6-methoxy-1-methyl-1H-benzo[d]imidazol-2-yl)methoxy)benzyl)-2,4-dioxothiazolidin-3-yl)tetrahydro-2H-pyran-2-carboxylic acid formation at 20 uM after 2 hrs by radio-HPLC/LC-MS/MS analysis in presence of UDPGA and UDPGA/SAM; type: ADME
[6] = Drug metabolism in rat hepatocytes assessed as formation of (2S,3S,4S,5R,6R)-6-((1-carboxy-2-(4-((6-methoxy-1-methyl-1H-benzo[d]imidazol-2-yl)methoxy)phenyl)ethylthio)carbonylamino)-3,4,5-trihydroxytetrahydro-2H-pyran-2-carboxylic acid at 30 uM after 3 hrs by radio-HPLC/LC-MS/MS analysis in presence of UDPGA and UDPGA/SAM; type: ADME, cell-based, Hepatocyte
[7] = biological target: T4, UDP-glucuronosyltransferase 1A3 (Homo sapiens, UniProt P35503); test: Activity of human UGT1A3 expressed in microsomes isolated from baculovirus infected insect cell assessed as enzyme-mediated 3-(4-((6-methoxy-1-methyl-1H-benzo[d]imidazol-2-yl)methoxy)phenyl)-2-(methylsulfinyl)propanamide formation at 20 uM after 4 hrs by radio-HPLC/LC-MS/MS analysis in presence of NADPH-generating system/SAM; type: ADME
T4 sequence (P35503 whole entry): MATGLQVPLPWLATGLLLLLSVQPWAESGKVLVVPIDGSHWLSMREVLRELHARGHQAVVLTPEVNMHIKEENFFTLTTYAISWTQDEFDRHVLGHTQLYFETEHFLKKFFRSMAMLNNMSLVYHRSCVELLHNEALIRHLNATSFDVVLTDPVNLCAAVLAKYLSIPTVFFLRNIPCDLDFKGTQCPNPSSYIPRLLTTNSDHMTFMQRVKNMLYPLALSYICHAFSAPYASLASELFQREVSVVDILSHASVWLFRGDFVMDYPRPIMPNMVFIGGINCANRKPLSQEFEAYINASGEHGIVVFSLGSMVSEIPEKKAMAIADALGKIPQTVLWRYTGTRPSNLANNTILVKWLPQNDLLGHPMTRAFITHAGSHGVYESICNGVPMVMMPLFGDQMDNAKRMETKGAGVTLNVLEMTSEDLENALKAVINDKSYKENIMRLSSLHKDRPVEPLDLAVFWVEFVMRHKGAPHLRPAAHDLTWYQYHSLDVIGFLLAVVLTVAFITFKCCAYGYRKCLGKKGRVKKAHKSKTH

Drug metabolism (Cytochrome P450 3A5 [1]): metabolite_not_detected
Drug metabolism [2]: metabolite_not_detected
Drug metabolism [3]: metabolite_not_detected
Drug metabolism (Cytochrome P450 3A4): metabolite_not_detected
Drug metabolism [4]: metabolite_detected
Drug metabolism (Cytochrome P450 1A2): metabolite_detected
Drug metabolism (Cytochrome P450 2C19): metabolite_detected
Drug metabolism (Cytochrome P450 3A5 [5]): metabolite_not_detected
Drug metabolism [6]: metabolite_detected
Drug metabolism [7]: metabolite_not_detected
SMILES: COc1ccc2nc(COc3ccc(C[14CH]4SC(=O)NC4=O)cc3)n(C)c2c1.Cl (racemic)
